Reference: paper PMC3902791 (Molecular imaging and biology : MIB : the official …, 2012)

Legend:
[1] = Radio-HPLC analysis of radiolabeled metabolites in blood plasma and urine; format: in vivo, rhesus macaques
Method in brief: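 Plasma was ultrafiltered, then run on radio-HPLC (Supelcogel C-610H column, 20 mM phosphoric acid, 0.5 mL/min, UV plus radioactivity detection). Peaks were identified with cold fluorocitrate and fluoride standards, and fractions were taken from peak areas. Urine was collected by Foley catheter, which was clamped until after the second whole-body scan. It was collected at 120–150 min, gamma-counted and analysed by the same HPLC.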

[2] = Humanized time-integrated activity coefficients; format: in vivo, rhesus macaques
Method in brief: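 Six rhesus macaques (3 female, 3 male) received the radiolabelled test compound intravenously, followed by whole-body PET/CT. Organ activity came from 3D VOIs drawn on PET images. Time–activity curves were fitted mono-exponentially, or by a linear fit of log activity for one animal with two scans. Coefficients were scaled by human/macaque whole-body-normalised organ mass ratios, using CT-derived macaque organ masses and the OLINDA/EXM 73.7-kg adult male model.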

[3] = Stability of radiochemical purity of the product; format: physicochemical; conditions: after completion of the synthesis
Method in brief: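 Final product was in 0.9% saline adjusted to pH 6–8 and sterile-filtered. Radiochemical purity was followed after end of synthesis by HPLC: Supelcogel C-610H column (30 cm × 7.8 mm), 20 mM aqueous phosphoric acid, 0.5 mL/min, UV and radioactivity detection.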

## O=C(O)C[18F] [^18F-FACE, ^18F-fluoroacetate]
[1]; 3-h study
  ^18F-fluorocitrate anabolite: not detectable
[1]; urine collected at 120–150 min
  fraction of total radioactivity in urine as ^18F-FACE: 72.4%
  fraction of total radioactivity in urine as ^18F-fluoride: 27.6%
[2]; All, Mean±SD
  Humanized residence time, Gall bladder: 0.011 ± 0.005 h
  Humanized residence time, Heart: 0.034 ± 0.017 h
  Humanized residence time, Intestines: 0.319 ± 0.134 h
  Humanized residence time, Kidneys: 0.044 ± 0.013 h
  Humanized residence time, Liver: 0.209 ± 0.171 h
  Humanized residence time, Remainder of body: 1.751 ± 0.363 h
[2]; Female, Mean±SD
  Humanized residence time, Gall bladder: 0.016 ± 0.002 h
  Humanized residence time, Heart: 0.024 ± 0.013 h
  Humanized residence time, Kidneys: 0.041 ± 0.016 h
  Humanized residence time, Liver: 0.132 ± 0.082 h
  Humanized residence time, Remainder of body: 1.724 ± 0.549 h
[2]; Male, Mean±SD
  Humanized residence time, Gall bladder: 0.007 ± 0.002 h
  Humanized residence time, Heart: 0.043 ± 0.016 h
  Humanized residence time, Intestines: 0.400 ± 0.154 h
  Humanized residence time, Kidneys: 0.047 ± 0.012 h
  Humanized residence time, Liver: 0.287 ± 0.220 h
  Humanized residence time, Remainder of body: 1.778 ± 0.159 h
[2]; animal 1, male
  Humanized residence time, Gall bladder: 0.006 h
  Humanized residence time, Heart: 0.048 h
  Humanized residence time, Kidneys: 0.061 h
  Humanized residence time, Liver: 0.505 h
  Humanized residence time, Remainder of body: 1.706 h
[2]; animal 1, male, assigned in thirds to small, upper large, lower large intestine
  Humanized residence time, Intestines: 0.235 h
[2]; animal 2, male
  Humanized residence time, Gall bladder: 0.009 h
  Humanized residence time, Heart: 0.057 h
  Humanized residence time, Intestines: 0.426 h
  Humanized residence time, Kidneys: 0.038 h
  Humanized residence time, Liver: 0.290 h
  Humanized residence time, Remainder of body: 1.668 h
[2]; animal 3, male
  Humanized residence time, Heart: 0.025 h
  Humanized residence time, Intestines: 0.540 h
  Humanized residence time, Kidneys: 0.043 h
  Humanized residence time, Liver: 0.065 h
  Humanized residence time, Remainder of body: 1.960 h
[2]; animal 4, female
  Humanized residence time, Gall bladder: 0.017 h
  Humanized residence time, Heart: 0.039 h
  Humanized residence time, Intestines: 0.261 h
  Humanized residence time, Kidneys: 0.032 h
  Humanized residence time, Liver: 0.226 h
  Humanized residence time, Remainder of body: 1.138 h
[2]; animal 5, female
  Humanized residence time, Gall bladder: 0.014 h
  Humanized residence time, Heart: 0.016 h
  Humanized residence time, Intestines: 0.256 h
  Humanized residence time, Kidneys: 0.059 h
  Humanized residence time, Liver: 0.078 h
  Humanized residence time, Remainder of body: 1.804 h
[2]; animal 6, female
  Humanized residence time, Heart: 0.017 h
  Humanized residence time, Intestines: 0.196 h
  Humanized residence time, Kidneys: 0.030 h
  Humanized residence time, Liver: 0.093 h
  Humanized residence time, Remainder of body: 2.228 h
[3]
  time the product maintained its radiochemical purity: more than 8 h
